Experimental data pooled from the literature.
Lines come from different studies, so protocols differ.
IGF1R: Insulin-like growth factor 1 receptor (IGF1R, Homo sapiens, UniProt P08069)
IGF1R phosphorylated: Insulin-like growth factor 1 receptor, phosphorylated (IGF1R, Homo sapiens, UniProt P08069)

N#Cc1ccc(Nc2ccc3[nH]c(=O)[nH]c3c2)c(Cl)c1
remaining binding (IGF1R; cell-free assay; competition with immobilised ligand; 1 µM): 99%

CN(c1ncccc1CNc1nc(Nc2ccc3c(c2)CC(=O)N3)ncc1C(F)(F)F)S(C)(=O)=O
inhibition (IGF1R; enzyme activity; inhibitor; 1 µM): 97.6%

CNC(=O)c1cc(Oc2ccc(NC(=O)Nc3ccc(Cl)c(C(F)(F)F)c3)cc2)ccn1
inhibition (IGF1R; enzyme activity; inhibitor; 0.3 µM): -3%

CNCc1ccc(-c2cc(-c3nc(-c4ccc(S(=O)(=O)C(C)C)cc4)cnc3N)on2)cc1
inhibition (IGF1R; enzyme activity; inhibitor; 0.4 µM): 0%

CS(=O)(=O)N1CCCC(NC(=O)[C@H](CCC2CCCCC2)NC(=O)c2ccc(CNc3ncnc4c3nnn4-c3ccccc3)cc2)C1 (stereo partly drawn)
remaining binding (IGF1R; cell-free assay; competition with immobilised ligand; 0.1 µM): 100%

O=C1Nc2ccc(Cl)cc2C1=Cc1cc(Cl)c(O)c(Cl)c1
remaining signal (IGF1R; cell-free assay; 0.5 µM): 98.3%

CCCS(=O)(=O)Nc1ccc(F)c(C(=O)c2c[nH]c3ncc(-c4ccc(Cl)cc4)cc23)c1F
inhibition (IGF1R; enzyme activity; inhibitor; 1 µM): < 10%

Cc1cc(NC(=O)c2cccc3cc(-c4cccc5[nH]nc(N)c45)ccc23)ccc1F
activity vs control (IGF1R; enzyme activity; inhibitor; 0.1 µM): 143%

Cc1ccc(C(=O)NCc2ccsc2)cc1C#Cc1cn(C(C)C)c2ncnc(N)c12
activity vs control (IGF1R phosphorylated; enzyme activity; inhibitor; 1 µM): 136%

COc1cc(/C=C/C(=O)CC(=O)/C=C/c2ccc(O)c(OC)c2)ccc1O
activity vs control (IGF1R; enzyme activity; inhibitor; 1 µM): 99%

C[C@@H](c1cccc(C#N)c1)n1cc(Cl)cc(C(N)=O)c1=N
remaining binding (IGF1R; cell-free assay; competition with immobilised ligand; 1 µM): 96%

O=C(CSc1nc2nccnc2c(=O)n1CCc1ccccc1)Nc1nccs1
inhibition (IGF1R; enzyme activity; inhibitor; 10 µM): 12%

CCN(CC)CCNC(=O)c1c(C)[nH]c(/C=C2\C(=O)Nc3ccc(F)cc32)c1C
inhibition (IGF1R; enzyme activity; inhibitor; 0.3 µM): 4%

Nc1ncnc2occ(-c3ccc(NC(=O)Nc4cc(C(F)(F)F)ccc4F)cc3)c12
remaining signal (IGF1R; cell-free assay; 20 µM): 13%

Cc1c(NC(=O)c2cc(C(N)=O)nc3cc(F)ccc23)c(C(F)(F)F)nn1Cc1ccc(C#N)cc1
remaining binding (IGF1R; cell-free assay; competition with immobilised ligand; 1 µM): 100%

COc1cc2ncnc(Nc3ccc(Oc4ccccc4)c(C)c3C)c2cc1OC
inhibition (IGF1R; enzyme activity; inhibitor; 1 µM): 2%

COc1cc(Nc2c(C#N)cnc3cc(OCCCN4CCN(C)CC4)c(OC)cc23)c(Cl)cc1Cl
remaining signal (IGF1R; cell-free assay; 0.5 µM): 91.5%

Cc1cc(-n2nc(Cc3cc(F)cc(C(F)(F)F)c3)nc2C)ccc1C(N)=O
remaining binding (IGF1R; cell-free assay; competition with immobilised ligand; 1 µM): 98%

N#CCCc1ccc2c(c1)-c1[nH]c3ccc([N+](=O)[O-])cc3c1CC(=O)N2
remaining signal (IGF1R; cell-free assay; 0.5 µM): 92.2%

CNC(=O)c1ccc(Nc2ncc(C(F)(F)F)c(NCc3nccnc3N(C)S(C)(=O)=O)n2)cc1
remaining binding (IGF1R; cell-free assay; competition with immobilised ligand; 0.1 µM): 84%

CN1CC(Oc2cnc(C#N)cc2-c2ccn3nc(NC(=O)C4CC4)cc3c2)C1
inhibition (IGF1R phosphorylated; enzyme activity; inhibitor; 1 µM): -13%
